Here are results for three compounds from ChEMBL document CHEMBL5357041, “Discovery of novel β-elemene hybrids with hydrogen sulfide-releasing moiety possessing cardiovascular protective activity for the treatment of atherosclerosis” (RSC Med Chem, 2024).

In brackets after ≈: the same amount, converted by molar mass. Activity calls are given as the source filed them. The calls are words filed in the database; no cut-off is given here.

Data set [1] in a line: Induction of H2S release in phosphate buffer at 100 uM measured upto 150 mins under L-cysteine stimulated condition by microplate reader analysis. The conditions noted are these: 2.5 h. An outline of the steps:
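Compound (100 μM) incubated with 1 mM L-cysteine in phosphate buffer at 37 °C, sampled at 0–150 min. Each sample quenched with zinc acetate and trichloroacetic acid, then N,N-dimethyl-p-phenylenediamine and FeCl₃ in HCl added. Absorbance read at 670 nm after 10 min; H₂S quantified against a NaHS standard curve (5–150 μM).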

The next data set concerns RAW264.7. In words: Lipid lowering activity in ox-LDL stimulated mouse RAW264.7 cells at 50 uM by oil red O staining based microscopic analysis. The format is functional, cell-based. An outline of the steps:
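RAW 264.7 cells allowed to adhere 2 h, then exposed to ox-LDL (50 μg/mL) plus compound (50 μM) for 24 h. Cells fixed in 4% paraformaldehyde, stained with oil red O, rinsed in 60% isopropanol and counterstained with hematoxylin. Oil red O-positive area percentage quantified microscopically; ANOVA used.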

Data set [2] can be described thus: Water solubility of the compound after 20 mins by HPLC analysis. The format is physicochemical. An outline of the steps: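 Compound suspended in 1 mL water at room temperature, sonicated 20 min and passed through a 0.22 μm filter. Filtrate analyzed by HPLC (MeCN/water 95:5, 1.0 mL/min, UV 254 nm) and quantified against a standard curve of 0.5–500 μg/mL in MeOH.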

A short description of data set [3]: Cytotoxicity against mouse BMDM cells assessed as cell viability at 50 uM incubated for 24 hrs by MTT assay. The format is toxicity, cell-based. The conditions noted are these: BMDM cells (bone marrow-derived macrophages), read-out: Activity. The method, boiled down:
(§1)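 Primary bone marrow macrophages taken from 6-week-old male C57 mice and cultured 6–7 days before use. Compounds dosed for 24 h, then MTT added for 4 h and formazan dissolved in DMSO; absorbance read at 570 nm. Triplicate wells; medium-only and untreated-cell controls; mean ± SD, n = 4.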

Data set [4] deals with Thoracic aorta. Briefly: Vasodilation activity against KCl-induced Sprague-Dawley rat thoracic aorta vessels contraction at 40 uM. It is filed as functional. An outline of the steps:
(§2)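 Aortic rings of about 2 mm from anesthetized SD rats mounted in Krebs solution at 37 °C under oxygen, preload 9.8 mN, equilibrated about 1 h. Rings contracted with 25 mM K⁺, then compound added cumulatively. Relaxation (%) = (maximum KCl tension − tension after compound)/(maximum KCl tension − preload). ADT-OH served as control; mean ± SD, n = 4.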

Data set [5] has as its system Thoracic aorta. In words: Vasodilation activity against KCl-induced Sprague-Dawley rat thoracic aorta vessels contraction at 10 uM. The format is functional. An outline of the steps: as §2
Data set [6] has as its system Thoracic aorta. Briefly: Vasodilation activity against KCl-induced Sprague-Dawley rat thoracic aorta vessels contraction at 20 uM. It is filed as functional. An outline of the steps: as §2
Data set [7] relates to Thoracic aorta. Briefly: Vasodilation activity against KCl-induced Sprague-Dawley rat thoracic aorta vessels contraction at 5 uM. It is filed as functional. An outline of the steps:
as §2

Data set [8] in a line: Cytotoxicity against mouse BMDM cells assessed as cell viability at 100 uM incubated for 24 hrs by MTT assay. The conditions noted are these: BMDM cells (bone marrow-derived macrophages), read-out: Activity. It is filed as toxicity, cell-based. The method, boiled down:
as §1

Data set [9] deals with Thoracic aorta. Briefly: Vasodilation activity against KCl-induced Sprague-Dawley rat thoracic aorta vessels contraction in presence of glyburide. The format is functional, tissue-based.
The test system of data set [10] is HUVEC. In words: Inhibition of H2O2-induced oxidative damage in HUVECs preincubated for 24 hrs followed by H2O2 addition and measured after 2 hrs by MTT method. It is filed as functional, cell-based. The conditions noted are these: Homo sapiens, time 26.0 hrs. An outline of the steps:
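HUVECs were seeded and grown 24 h at 37 °C, 5% CO₂, then given compound (0.5, 5 or 20 μM) for 24 h. Control and model wells received serum-free medium instead. Model and treated wells were then exposed to 1 mM H₂O₂ for 2 h, followed by MTT for 4 h, DMSO, and absorbance at 570 nm. Trolox was the positive control; mean ± SD, n = 5.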

Data set [11] deals with HUVEC. Briefly: Cytotoxicity against HUVECs at 0.5 to 200 uM incubated for 24 hrs by MTT assay. The format is toxicity, cell-based. The conditions noted are these: human, dose 0.5-200 µM. The method, boiled down:
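HUVECs bought from ATCC; compounds given for 24 h, then MTT (5 mg/mL, 20 μL/well) added for 4 h. Formazan dissolved in DMSO and absorbance read at 570 nm. Medium-only and untreated-cell wells served as controls.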

Data set [12] concerns Thoracic aorta. Briefly: Vasodilation activity against KCl-induced Sprague-Dawley rat thoracic aorta vessels contraction at 1 uM. It is filed as functional. The method, boiled down: as §2

`C=C[C@]1(C)CC[C@@H](C(=C)COC(=O)c2c(F)cccc2C(=O)OCCOc2ccc(-c3cc(=S)ss3)cc2)C[C@H]1C(=C)C`: the Activity in data set [1] was 100 µM; in the data set on Thoracic aorta [4] it was 61.41%; in the data set on Thoracic aorta [5], 38.87%; with Thoracic aorta [6] it was 51.85%; in the data set with Thoracic aorta [7] it was 25.08%; in the data set with HUVEC [11], “Non-Toxic”. The Activity in the data set on Thoracic aorta [12] stood at 18.12%. In addition, the outcome in the data set with RAW264.7 and in the data set with Thoracic aorta [9] was Active. For the same compound, in data set [2], the concentration in solution (solubility at 20 min) came to 40 µg/mL (≈ 62.6 µM). Also, in [3], the viability at 24 h, 50 µM turned out to be 193%. In addition, the viability at 24 h, 100 µM in data set [8] was found to be 347%. In addition, the inhibition result in the data set with HUVEC [10] is “Active”.
For the compound `Oc1ccc(-c2cc(=S)ss2)cc1`, the Activity is listed as 75.01% in the data set with Thoracic aorta [4]; 42.24% in the data set with Thoracic aorta [5]; 61.69% in the data set with Thoracic aorta [6]; 5.39% with Thoracic aorta [7]; “Non-Toxic” in the data set on HUVEC [11]; 3.08% with Thoracic aorta [12]. Further, the result in the data set with Thoracic aorta [9] was inactive. The inhibition entry in the data set with HUVEC [10] was “Active”.
`C=C[C@]1(C)CC[C@@H](C(=C)COC(=O)c2ccccc2C(=O)OCCOc2ccc(-c3cc(=S)ss3)cc2)C[C@H]1C(=C)C`: the Activity was 100 µM in [1]; 28.25% in the data set on Thoracic aorta [4]; 17% with Thoracic aorta [5]; 17.46% in the data set on Thoracic aorta [6]; 10.01% in the data set with Thoracic aorta [7]; “Non-Toxic” in the data set on HUVEC [11]. In addition, the Activity in the data set on Thoracic aorta [12] was -2.99%. In addition, the outcome with RAW264.7 was Active. The viability at 24 h, 50 µM in [3] worked out at 349%. In addition, the viability at 24 h, 100 µM in data set [8] came out at 454%. The inhibition entry in the data set on HUVEC [10] is “Active”.
